Where a chain is given by its changes, count along the chain named.
Tests used:
P2X1 receptor R292A = target: T1, P2X1 receptor R292A (Homo sapiens, UniProt P51575, R292A); experiment: Saturation radioligand binding with [3H]-α,β-methylene ATP
T1 sequence (P51575 1-399 R292A): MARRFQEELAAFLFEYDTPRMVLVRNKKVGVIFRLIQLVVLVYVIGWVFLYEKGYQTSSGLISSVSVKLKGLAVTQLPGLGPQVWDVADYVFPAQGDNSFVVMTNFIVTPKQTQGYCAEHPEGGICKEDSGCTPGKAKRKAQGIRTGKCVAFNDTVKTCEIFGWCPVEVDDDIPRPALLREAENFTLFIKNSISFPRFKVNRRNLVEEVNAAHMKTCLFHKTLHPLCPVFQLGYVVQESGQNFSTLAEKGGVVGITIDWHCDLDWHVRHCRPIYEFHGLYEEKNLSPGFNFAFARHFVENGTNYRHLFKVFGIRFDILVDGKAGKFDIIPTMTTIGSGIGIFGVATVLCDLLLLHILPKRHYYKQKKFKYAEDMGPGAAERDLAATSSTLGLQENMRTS
How it was run: (§1)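 Whole HEK293 Flp-In T-REx cells stably expressing receptor, tetracycline-induced (150 ng/ml, 2 days), 15,000 cells/well, washed in HEPES binding buffer pH 7.4 with Ca2+/Mg2+. Increasing [3H]-α,β-methylene ATP added, 3 h room temperature with gentle agitation; non-specific binding with 10 μM ATP. Ice-cold 0.9% NaCl washes, scintillation counting (CCPM). Specific binding fitted one-site; values above 300 nM termed not defined.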

WT-P2X1 receptor = target: T2, WT-P2X1 receptor (Homo sapiens, UniProt P51575); experiment: Calcium ion influx assay; format: cell-based; conditions: read-out: potency; WT-P2X1, Fig. 4B
T2 sequence (P51575 1-399): T1 sequence (P51575 1-399 R292A) with A292R

P2X1 receptor E282A = target: T3, P2X1 receptor E282A (Homo sapiens, UniProt P51575, E282A); experiment: Saturation radioligand binding with [3H]-α,β-methylene ATP
T3 sequence (P51575 1-399 E282A): T1 sequence (P51575 1-399 R292A) with E282A, A292R
How it was run: as §1

P2X1 receptor D97A = target: T4, P2X1 receptor D97A (Homo sapiens, UniProt P51575, D97A); experiment: as above
T4 sequence (P51575 1-399 D97A): T1 sequence (P51575 1-399 R292A) with D97A, A292R
How it was run: as §1

P2X1 receptor K215A = target: T5, P2X1 receptor K215A (Homo sapiens, UniProt P51575, K215A); experiment: as above
T5 sequence (P51575 1-399 K215A): T1 sequence (P51575 1-399 R292A) with K215A, A292R
How it was run: as §1

P2X1 receptor D170A = target: T6, P2X1 receptor D170A (Homo sapiens, UniProt P51575, D170A); experiment: Calcium ion influx assay; format: cell-based
T6 sequence (P51575 1-399 D170A): T1 sequence (P51575 1-399 R292A) with D170A, A292R
How it was run: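 Tetracycline-induced (150 ng/mL, 2 days) stable HEK293 Flp-In T-REx cells at 15,000 cells/well, loaded with Fluo-8 for 1 h at 37 °C in probenecid-containing HEPES buffer, pH 7.4. Then 30 min buffer incubation, 20 s baseline, agonist addition and 2 min reading (ex 485/em 525 nm). Max-minus-min fluorescence normalised to 10 µM ionomycin, rescaled 0–100. Constrained four-parameter fit; EC50 per experiment; four independent experiments, triplicate.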

Nc1ncnc2c1ncn2[C@@H]1O[C@H](COP(=O)(O)CP(=O)(O)OP(=O)(O)O)[C@@H](O)[C@H]1O [α,β-methylene ATP]
binding affinity compared to WT-P2X1 (P2X1 receptor R292A): reduced | EC50 (WT-P2X1 receptor): 0.099 µM | binding affinity compared to WT-P2X1 (P2X1 receptor E282A): similar | binding affinity compared to WT-P2X1 (P2X1 receptor D97A): similar | binding affinity compared to WT-P2X1 (P2X1 receptor K215A): similar | fold decrease in potency compared to WT-P2X1 (P2X1 receptor D170A): 58 fold
